Screening results: PubChem, Broad Institute
PGC1a acetyl inh – PGC1a acetylation modulation, inhibitor mode | U2OS PGC1a acetylation, AlphaScreen anti-acetyl-lysine; with virally co-expressed GCN5 acetyltransferase | inhibition, % at 15.6 µM | 350,000 compounds, 0.17% hits | AID 651687;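 active means every replicate shows inhibition of at least 40%; inconclusive means mean inhibition at least 40% but some replicate below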;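 further: 0% = neutral control wells and 100% = positive control wells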
PglD inh – inhibitors of Campylobacter jejuni PglD acetyltransferase | purified PglD enzyme, DTNB colorimetric CoA detection | 360,000 compounds, 0.098% hits | AID 602405 | inhibition, % at 12.5 µM; in the data active means inhibition above about 16%, passing the limit was not always enough; inconclusive means no clear call, values can overlap the other calls
FN deposit inh – fibronectin deposition inhibition; AH1F fibroblasts, Alexa488-fibronectin deposition fluorescence, overnight; inhibition, % at 12.6 µM; 350,000 compounds, 0.086% hits; AID 743247;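 active means mean inhibition across replicates of 30% or more, regardless of how many single replicates reach that level; inconclusive means mean under 30% yet at least half of replicates reach 30%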;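 further: positive control wells lacked labelled fibronectin entirely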
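Material – AH1F fibroblast monolayer, labelled fibronectin deposition · Reagent – labelled fibronectin 24 nM · Timing – 1 h adhesion, overnight exposure · Measured by – fluorescence at 485 nm excitation, 525 nm emission · Read-out – inhibition of fibronectin deposition signal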
DENV2 CPE rescue – DENV2-induced cell death inhibition; DENV2-infected cells, cytopathic effect rescue, plate reader; 350,000 compounds, 1.7% hits; CPE inhibition, % at 9.99 µM; AID 651640; in the data active means CPE inhibition above about 20%, passing the limit was not always enough; inconclusive means no clear call, values can overlap the other calls; tested in BHK-21 cells;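 further: 0% = median of neutral control wells and 100% = median of positive control wells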
rRNA inh HTS – selective bacterial rRNA inhibition in E. coli | E. coli WT GFP vs humanized-ribosome RFP mutants, fluorescence, 24 h; hits give low values; DMSO median 0, no signal -100 | GFP signal change (wild-type ribosome), % (no concentration beside the values) | 350,000 compounds, 1.6% hits;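 active means significant combined selectivity score with lowered wild-type GFP, culture density cut under 30%, mutant RFP and density less affected; inactive means any of these conditions unmet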
Env fusion inh – inhibitors of HIV Env-mediated cell fusion. HeLa-JRFL Env/CEM21 cell fusion, luciferase. inhibition, % at 12.3 µM. 360,000 compounds, 1.1% hits. AID 651610;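 active means mean replicate inhibition score of at least 50 and every replicate individually at or above 50; inconclusive means only one of the two criteria met; inactive means mean below 50 and not all replicates reaching 50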;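 further: 0% = plate neutral controls and 100% = maraviroc near 300 nM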
The depositor's hits bear a star; ? = inconclusive; . = no result given; [ ] = another dose, or the depositor's remark. Shown are actives, neighbours in structure and some others; about 3.5% of the full set was active somewhere.

SMILES	PGC1a acetyl inh	PglD inh	FN deposit inh	DENV2 CPE rescue	rRNA inh HTS	Env fusion inh
CCOC(=O)c1nc(N)c(C(=O)OCC)[nH]1	1	6	.	.	.	.
C=CC[C@@H](CC(=O)N[C@H](CO)Cc1ccccc1)C(=O)N[C@@H](C)COC(=O)[C@@H](CC=C)Cc1ccc(F)cc1	.	1	-1	41*	1	-4
C=CCn1c(SCC(=O)NCc2ccc3c(c2)OCO3)nc2scc(-c3ccc(F)cc3)c2c1=O	-17	0	-3	.	.	107*
CC(=O)Nc1ccc(NS(=O)(=O)c2cc([N+](=O)[O-])ccc2C)cc1	18	.	9	6	8	13
Cc1noc(C)c1NC(=O)Nc1ccc2c(c1)C(=O)N([C@@H](C)CO)C[C@H](C)[C@@H](CN(C)Cc1ccc(Cl)c(Cl)c1)OCCCC[C@H](C)O2	-4	1	.	27*	-21	18[16.7 µM]
O=C(C[C@@H]1C[C@H]2c3cc(NC(=O)Nc4ccccc4)ccc3O[C@H]2[C@H](CO)O1)NC1CCCCC1	0	1	-6	-5	-10	2[16.7 µM]
COc1ccc(NC(=O)Nc2ccc3c(c2)C(=O)N([C@@H](C)CO)C[C@@H](C)[C@@H](CN(C)Cc2ccc4c(c2)OCO4)OCCCC[C@@H](C)O3)cc1	7	-1	.	34*	3	10[16.7 µM]
O=C1C=C(Nc2ccc(Cl)cc2Cl)CC(c2ccco2)C1 (centres undefined)	-11	.	3	0	-22*	-1
COc1cc(OC)cc(C(=O)OCC(=O)NC2CCCCCC2)c1	3	8	3	-2	12	.
CC(=O)OCc1ccc(C2=CC(=O)CC(C)(C)C2=O)cc1	.	1	-3	1	1	8
Cc1ccc(NC(=S)NC(=O)C2CCC2)cc1C	.	1	0	69*	3	-80
C[C@@H]1CN([C@H](C)CO)C(=O)c2cc(NC(=O)c3ccncc3)ccc2O[C@@H](C)CCCCO[C@H]1CN(C)C(=O)Nc1ccc(F)cc1	-13	-2	8	26*	0	-18[16.7 µM]
C[C@@H]1CN([C@H](C)CO)C(=O)Cc2cc(NC(=O)NC3CCCCC3)ccc2O[C@@H]1CN(C)Cc1ccc(C(=O)Nc2ccccc2N)cc1	0	.	.	28*	-9	.
Nc1n[nH]c(C2CC2)c1N=Nc1ccc(Cl)c(Cl)c1	6	-7	3	4	-52*	-22
Cc1sc2nc(C3CC3)nc(SCC(=O)N3CCc4ccccc4C3)c2c1C	.	4	5	.	.	55*
C/C(=N\NC(=O)c1ccc(Cn2cc([N+](=O)[O-])cn2)o1)c1cccc(NC(=O)C(C)C)c1	.	.	7	28*	4	-3
CNC(=S)NC1CC2CCCC(C1)N2Cc1ccccc1OC (centres undefined)	12	-4	3	6	-17*	-2
CCOC(=O)Cn1c(=O)oc2cc(S(=O)(=O)NC3CCCc4ccccc43)ccc21 (centres undefined)	2	.	-1	27*	2	28
COc1ccc(/C=C/C(=O)Nc2ccccc2C(=O)N2CCCC2)cc1	-1	2	-16	.	.	-179
Cc1ccccc1S(=O)(=O)N(C)C[C@@H]1OCc2ccccc2-c2c(n(C)c3ccccc23)C(=O)N([C@H](C)CO)C[C@@H]1C	2	6	-2	?	6	74*
O=C(C[C@@H]1CC[C@H]2[C@@H](COC[C@H](O)CN2C(=O)c2cnccn2)O1)NCc1ccc(Oc2ccccc2)cc1	2	-3	-9	1	-3	.
O=C(O)c1[nH]c2ccc(Cl)cc2c1CCN1C(=O)c2ccccc2C1=O	10	.	0	4	-37	11
Cc1[nH]c2ccccc2c1C(=O)CSC(=S)N1CCN(C)CC1	11	2	1	55*	.	-9
COc1ccc(-c2ccc([C@H]3[C@@H](CO)N4CCCCN(C(=O)NC(C)C)C[C@H]34)cc2)cc1	4	-5	.	31*	0	.
